Legend:
hERG (KCNH2) = hERG (KCNH2) (Homo sapiens, UniProt Q12809); assay: Inhibition of human ERG channel expressed in HEK293 cells at 1 uM by voltage patch clamp technique; format: cell-based; conditions: HEK293 cells that express hERG
[1] = Inhibition of sodium channel in Wistar rat cerebrocortical synaptosomes assessed as inhibition of veratridine-induced depolarization using rhodamine-6G by spectrofluorometry; format: subcellular, Brain
[2] = Neuroprotective activity in guinea pig papillary muscles assessed as action potential duration at 90% repolarization at 30 uM after 30 mins relative to control; format: functional, Cavia porcellus, Muscle tissue
In short: (§1)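 Intracellular action potentials were evoked by 1 ms pulses at 1.5–3 times the voltage threshold, with all solutions held at 36 °C. APD90 was recorded before and 30 min after compound exposure and expressed against the pre-treatment value.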

[3] = Neuroprotective activity in guinea pig papillary muscles assessed as action potential duration at 90% repolarization at 3 uM after 30 mins relative to control; format: functional, Cavia porcellus, Muscle tissue; in short: as §1
[4] = Neuroprotective activity in guinea pig papillary muscles assessed as action potential duration at 90% repolarization at 10 uM after 30 mins relative to control; format: functional, Cavia porcellus, Muscle tissue; in short: as §1
Rattus norvegicus [5] = assay: Neuroprotective activity in Wistar rat transient middle cerebral artery occlusion model at 2.5 mg/kg, sc administered 30 mins after occlusion; format: functional; conditions: route subcutaneous
In short: (§2)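 Female Wistar rats, 8 weeks old, underwent 90 min transient MCAO followed by reperfusion. Drug was given sc 30 min after occlusion at 0.8, 2.5 or 8.2 mg/kg, and controls received an equal volume of saline. At 24 h the brain was cut into 7 slices and TTC-stained. Infarct area per slice was measured by image analysis and summed to infarct volume; n = 5–6, mean ± SEM, Student's t-test.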

[6] = Neuroprotective activity in guinea pig papillary muscles assessed as action potential duration at 90% repolarization at 100 uM after 30 mins relative to control; format: functional, Cavia porcellus, Muscle tissue
In short: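 Action potentials were evoked by 1 ms stimuli at 1.5–3 times threshold voltage, with all solutions kept at 36 °C. APD90 was recorded before compound exposure and again 30 min after.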

Rattus norvegicus [7] = assay: Neuroprotective activity in Wistar rat transient middle cerebral artery occlusion model at 0.8 mg/kg, sc administered 30 mins after occlusion; format: functional; conditions: route subcutaneous; in short: as §2
Rattus norvegicus [8] = assay: Neuroprotective activity in Wistar rat transient MCAO model assessed as reduction in cerebral infarction size at 8.2 mg/kg, sc (reference value: 379.8 +/- 43.8 mm'3); format: functional; conditions: route subcutaneous; in short: as §2
Rattus norvegicus [9] = assay: Neuroprotective activity in Wistar rat transient middle cerebral artery occlusion model at 8.2 mg/kg, sc administered 30 mins after occlusion; format: functional; conditions: route subcutaneous; in short: as §2
Rattus norvegicus [10] = assay: Neuroprotective activity in sc dosed Wistar rat transient middle cerebral artery occlusion model administered 30 mins after occlusion; format: functional, organism-based; in short: as §2

Chain of hERG (KCNH2) (Q12809 whole entry): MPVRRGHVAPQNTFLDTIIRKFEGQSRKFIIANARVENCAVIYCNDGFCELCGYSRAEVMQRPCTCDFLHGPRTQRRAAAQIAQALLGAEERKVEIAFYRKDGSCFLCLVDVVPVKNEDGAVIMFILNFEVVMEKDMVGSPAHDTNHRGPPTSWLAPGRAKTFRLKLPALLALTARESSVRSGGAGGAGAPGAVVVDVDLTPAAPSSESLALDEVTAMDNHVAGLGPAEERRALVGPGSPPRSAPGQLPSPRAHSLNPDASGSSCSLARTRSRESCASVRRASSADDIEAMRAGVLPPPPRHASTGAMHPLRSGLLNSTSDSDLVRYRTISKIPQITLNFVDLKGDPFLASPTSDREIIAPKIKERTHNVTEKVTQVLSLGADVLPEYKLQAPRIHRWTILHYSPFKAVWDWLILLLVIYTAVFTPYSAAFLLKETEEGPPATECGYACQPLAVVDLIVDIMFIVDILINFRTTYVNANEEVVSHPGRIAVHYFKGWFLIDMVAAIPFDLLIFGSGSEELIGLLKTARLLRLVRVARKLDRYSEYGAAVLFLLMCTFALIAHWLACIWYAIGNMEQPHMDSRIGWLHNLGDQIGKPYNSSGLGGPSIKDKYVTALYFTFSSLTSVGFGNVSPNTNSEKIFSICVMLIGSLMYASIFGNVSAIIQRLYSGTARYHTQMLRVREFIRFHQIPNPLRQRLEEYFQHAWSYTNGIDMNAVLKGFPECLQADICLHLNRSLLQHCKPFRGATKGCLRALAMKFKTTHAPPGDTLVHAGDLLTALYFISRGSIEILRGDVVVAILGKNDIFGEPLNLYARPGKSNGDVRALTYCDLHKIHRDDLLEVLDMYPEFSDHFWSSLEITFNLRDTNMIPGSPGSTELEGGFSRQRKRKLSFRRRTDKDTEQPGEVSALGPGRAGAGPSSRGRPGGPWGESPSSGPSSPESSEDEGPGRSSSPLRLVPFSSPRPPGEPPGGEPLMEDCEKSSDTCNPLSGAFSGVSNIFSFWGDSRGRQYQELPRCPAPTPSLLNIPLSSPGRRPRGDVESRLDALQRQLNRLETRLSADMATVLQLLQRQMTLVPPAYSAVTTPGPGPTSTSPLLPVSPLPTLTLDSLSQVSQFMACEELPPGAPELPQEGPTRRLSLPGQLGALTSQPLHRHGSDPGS

Row | SMILES | inhibition at 1 µM (hERG (KCNH2)) [%] | IC50 [1] [nM] | also measured
1 | Cc1nc(OCCCCCN2CCCCC2)cc(-c2ccc(F)cc2)n1 | 60 | – | –
2 | Cc1cc(OC[C@@H](O)CN2CCN(c3ccc(Cc4ccc(F)cc4)cc3)CC2)c(C)c(C)c1N | 78 | – | –
3 | c1ccc(CN2C[C@H](NC3CCCCC3)[C@@H](c3ccccc3)C2)cc1 | – | 570 | –
4 | c1ccc(CN2C[C@@H](NC3CCCCC3)[C@H](c3ccccc3)C2)cc1 | – | 540 | –
5 | C[C@@H](CN1CC[C@@]2(C)c3cccc(O)c3C[C@@H]1C2(C)C)OCc1ccccc1.Cl | 69 | – | Activity [2]: 72.9%; Activity [3]: 96.6%; Activity [4]: 89.1%
6 | OC(COc1ccc2c(c1)CCC2)CN1CCC(c2nc3ccccc3[nH]2)CC1 (configuration not stated) | 99 | – | –
7 | c1ccc(CN2C[C@H](NC3CCCCC3)[C@H](c3ccccc3)C2)cc1 | 28 | 560 | –
8 | O=C(N[C@@H]1CN(Cc2ccccc2)C[C@H]1c1ccccc1)c1ccccc1 (racemic) | 45 | 1900 | –
9 | c1ccc(CN[C@@H]2CN(Cc3ccccc3)C[C@H]2c2ccccc2)cc1 (racemic) | 57 | 640 | –
10 | O=C(N[C@@H]1CN(Cc2ccccc2)C[C@H]1c1ccccc1)C1CCCCC1 (racemic) | 31 | 480 | –
11 | c1ccc(CN2C[C@@H](NCC3CCCCC3)[C@H](c3ccccc3)C2)cc1 (racemic) | 60 | 320 | –
12 | c1ccc(CN2C[C@@H](Nc3ccccc3)[C@H](c3ccccc3)C2)cc1 (racemic) | 43 | 480 | –
13 | O=C(N[C@@H]1CN(Cc2ccccc2)C[C@H]1C1CCCCC1)C1CCCCC1 (racemic) | 45 | 740 | –
14 | c1ccc(CN[C@@H]2CN(Cc3ccccc3)C[C@H]2C2CCCCC2)cc1 (racemic) | 79 | 900 | –
15 | c1ccc(CN2C[C@@H](NC3CCCCC3)[C@H](C3CCCCC3)C2)cc1 (racemic) | 35 | 740 | –
16 | Cl.Cl.c1ccc(CN2C[C@@H](NC3CCCCC3)[C@H](c3ccccc3)C2)cc1 (racemic) | 8.4 | 510 | Activity (Rattus norvegicus [5]): 37%; Activity [6]: 90.8%; Activity [2]: 92.3%; Activity [4]: 95.3%; Activity (Rattus norvegicus [7]): 27%; Activity (Rattus norvegicus [8]): 166.7 mm3; Activity (Rattus norvegicus [9]): 56%
17 | c1ccc(CN2C[C@@H](NCC3CCCCC3)[C@H](C3CCCCC3)C2)cc1 (racemic) | 60 | 560 | –
18 | c1ccc([C@@H]2CN(C3CCCCC3)C[C@H]2NC2CCCCC2)cc1 (racemic) | – | 3350 | –
19 | c1ccc([C@@H]2CN(CC3CCCCC3)C[C@H]2NC2CCCCC2)cc1 (racemic) | 45 | 380 | –
20 | c1ccc(CN2C[C@@H](NC3CCCCC3)[C@H](c3ccccc3)C2)cc1 (racemic) | – | – | Activity (Rattus norvegicus [10]): Dose-dependent effect
